# Data published in ChEMBL document CHEMBL1138529, “Efficacy, pharmacokinetics, and metabolism of tetrahydroquinoline inhibitors of Plasmodium falciparum protein farnesyltransferase” (Antimicrob Agents Chemother, 2007).
# Legend:
# [1] = Inhibition of Plasmodium falciparum protein farnesyltransferase by SPA method
# [2] = Permeability from apical to basolateral side in human Caco-2 cells; assay type: ADME, cell-based; conditions: read-out: permeability
# Rattus norvegicus = experiment: Toxicity in Sprague-Dawley rat at 50 mg/kg, po; assay type: organism-based; set-up: dose 50 mg/kg, route oral; conditions: in vivo
# How it was run: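 Female Sprague-Dawley rats, 10-12 weeks, three per group. 50 mg/kg oral gavage in 3% EtOH-7% Tween 80-90% normal saline. Saphenous vein plasma sampled over time, and animals observed for adverse reactions.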
# Plasmodium falciparum = experiment: Antiplasmodial activity against Plasmodium falciparum by [3H]hypoxanthine uptake; assay type: functional; conditions: read-out: ED50 (the source's name)
# How it was run: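 Asynchronous P. falciparum (3D7 or K1) in RPMI 1640 with 20% heat-inactivated human A+ plasma, 0.5% parasitemia and 0.5% hematocrit; compound serially diluted, top final 5 μM, 48 h at 37°C under 5% CO2/5% O2/90% N2, then [8-3H]hypoxanthine 0.3 μCi added for 24 h.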
# Mus musculus = experiment: Toxicity in BALB/c mouse at 50 mg/kg, po; assay type: organism-based; set-up: dose 50 mg/kg, route oral; conditions: in vivo
# [3] = Permeability from basolateral to apical side in human Caco-2 cells; assay type: ADME, cell-based; conditions: read-out: permeability
# How it was run: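 Caco-2 clone TC7 grown on laminin-coated porous inserts and used 19-21 days after seeding; integrity checked by TEER and [3H]mannitol flux. Monolayers equilibrated 30 min at 37°C in HBSS/5 mM HEPES pH 7.4. Compound at 50 μM final added to basolateral donor side. Apical receiver sampled at 60 min, 37°C with shaking; LC/MS; Papp calculated from 60-min concentrations.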
Compound,IC50 [1] [nM],Papp A→B [2] [×10⁻⁶ cm/s],Activity (Rattus norvegicus),EC50 (Plasmodium falciparum) [nM],Activity (Mus musculus),Papp B→A [3] [×10⁻⁶ cm/s]
CC(C)C(=O)N1CCC(CN(C2Cc3cc(C#N)ccc3N(Cc3cncn3C)C2)S(=O)(=O)c2ccccn2)CC1 (stereo not given),0.6,0.5,Non-toxic,14,Non-toxic,
Cn1cncc1CN1CC(N(CC2CCN(C(=O)CC(F)(F)F)CC2)S(=O)(=O)c2ccccn2)Cc2cc(C#N)ccc21 (stereo not given),0.6,0.5,Non-toxic,18,Non-toxic,
CC(C)NCC(O)COc1cccc2ccccc12 (stereo not given) [PROPRANOLOL],,28.9,,,,83.4
Cn1cncc1CN1CC(N(CC2CCN(C(=O)N3CCCCC3)CC2)S(=O)(=O)c2ccccn2)Cc2cc(C#N)ccc21 (stereo not given),0.8,0.6,Non-toxic,13,Non-toxic,
CCNC(=O)N1CCC(CN(C2Cc3cc(C#N)ccc3N(Cc3cncn3C)C2)S(=O)(=O)c2ccccn2)CC1 (stereo not given),0.8,0.6,Non-toxic,13,Non-toxic,
CC(C)NC(=O)N1CCC(CN(C2Cc3cc(C#N)ccc3N(Cc3cncn3C)C2)S(=O)(=O)c2ccccn2)CC1 (stereo not given),0.8,0.6,Non-toxic,13,Non-toxic,
Cn1cncc1CN1CC(N(CC2CCN(S(=O)(=O)c3ccccc3)CC2)S(=O)(=O)c2ccccn2)Cc2cc(C#N)ccc21 (stereo not given),0.5,0.1,Non-toxic,62,Non-toxic,
Cn1cncc1CN1CC(N(CC2CCN(C(=O)N3CCCC3)CC2)S(=O)(=O)c2ccccn2)Cc2cc(C#N)ccc21 (stereo not given),0.8,0.6,Non-toxic,13,Non-toxic,
Cn1cncc1CN1CC(N(CC2CCN(C(=O)C(C)(C)C)CC2)S(=O)(=O)c2ccccn2)Cc2cc(C#N)ccc21 (stereo not given),0.6,0.5,Non-toxic,15,Non-toxic,
CCS(=O)(=O)N1CCC(CN(C2Cc3cc(C#N)ccc3N(Cc3cncn3C)C2)S(=O)(=O)c2ccccn2)CC1 (stereo not given),0.5,0.1,Non-toxic,62,Non-toxic,
C=C(C)C(=O)N1CCC(CN(C2Cc3cc(C#N)ccc3N(Cc3cncn3C)C2)S(=O)(=O)c2ccccn2)CC1 (stereo not given),0.6,0.5,Non-toxic,18,Non-toxic,
CCC(=O)N1CCC(CN(C2Cc3cc(C#N)ccc3N(Cc3cncn3C)C2)S(=O)(=O)c2ccccn2)CC1 (stereo not given),0.6,0.5,Non-toxic,13,Non-toxic,
Cn1cncc1CN1CC(N(CC2CCN(C(=O)CNC(=O)OC(C)(C)C)CC2)S(=O)(=O)c2ccccn2)Cc2cc(C#N)ccc21 (stereo not given),0.6,0.5,Non-toxic,18,Non-toxic,
Cn1cncc1CN1CC(N(CC2CCN(C(=O)c3ccc(Cl)cc3)CC2)S(=O)(=O)c2ccccn2)Cc2cc(C#N)ccc21 (stereo not given),0.6,0.5,Non-toxic,18,Non-toxic,
Cn1cncc1CN1CC(N(CC(=O)NC(C)(C)C)S(=O)(=O)c2cccnc2)Cc2cc(C#N)ccc21 (stereo not given),10,,,2.7,,
Cn1cncc1CN1CC(N(CC2CCN(C(=O)c3ccccc3)CC2)S(=O)(=O)c2ccccn2)Cc2cc(C#N)ccc21 (stereo not given),0.6,0.5,Non-toxic,18,Non-toxic,

Compound,IC50 [1] [nM],Papp A→B [2] [×10⁻⁶ cm/s],Activity (Rattus norvegicus),EC50 (Plasmodium falciparum) [nM],Activity (Mus musculus),Papp B→A [3] [×10⁻⁶ cm/s]
CCCC(=O)N1CCC(CN(C2Cc3cc(C#N)ccc3N(Cc3cncn3C)C2)S(=O)(=O)c2ccccn2)CC1 (stereo not given),0.6,0.5,Non-toxic,17,Non-toxic,
Cn1cncc1CN1CC(N(CC2CCN(C(=O)C3CC3)CC2)S(=O)(=O)c2ccccn2)Cc2cc(C#N)ccc21 (stereo not given),0.6,0.5,Non-toxic,18,Non-toxic,
CNC(=C[N+](=O)[O-])NCCSCc1ccc(CN(C)C)o1 [RANITIDINE],,0.3,,,,5.6
CC(C)S(=O)(=O)N1CCC(CN(C2Cc3cc(C#N)ccc3N(Cc3cncn3C)C2)S(=O)(=O)c2ccccn2)CC1 (stereo not given),0.5,0.1,Non-toxic,62,Non-toxic,
Cn1cncc1CN1CC(N(CC2CCN(C(=O)NC(C)(C)C)CC2)S(=O)(=O)c2ccccn2)Cc2cc(C#N)ccc21 (stereo not given),0.8,0.6,Non-toxic,13,Non-toxic,
Cn1cncc1CN1CC(N(CC2CCN(S(C)(=O)=O)CC2)S(=O)(=O)c2ccccn2)Cc2cc(C#N)ccc21 (stereo not given),0.5,0.1,Non-toxic,62,Non-toxic,
Cn1cnc(S(=O)(=O)N2CCC(CN(C3Cc4cc(C#N)ccc4N(Cc4cncn4C)C3)S(=O)(=O)c3ccccn3)CC2)c1 (stereo not given),0.5,0.1,Non-toxic,62,Non-toxic,
Cn1cncc1CN1CC(N(CC2CCN(C(=O)c3ccco3)CC2)S(=O)(=O)c2ccccn2)Cc2cc(C#N)ccc21 (stereo not given),0.6,0.5,Non-toxic,18,Non-toxic,
Cn1cncc1CN1CC(N(CC(=O)NC(C)(C)C)S(=O)(=O)c2ccncc2)Cc2cc(C#N)ccc21 (stereo not given),> 50,,,> 5,,
CC(=O)N1CCC(CN(C2Cc3cc(C#N)ccc3N(Cc3cncn3C)C2)S(=O)(=O)c2ccccn2)CC1 (stereo not given),0.6,0.5,Non-toxic,12,Non-toxic,
Cn1cncc1CN1CC(N(CC2CCN(C(=O)Nc3ccc(Br)cc3)CC2)S(=O)(=O)c2ccccn2)Cc2cc(C#N)ccc21 (stereo not given),0.8,0.6,Non-toxic,13,Non-toxic,
Cn1cncc1CN1CC(N(CC(=O)NC(C)(C)C)S(=O)(=O)c2ccccn2)Cc2cc(C#N)ccc21 (stereo not given),1,,,85,,
Cn1cncc1CN1CC(N(CC2CCN(C(=O)C3CCCC3)CC2)S(=O)(=O)c2ccccn2)Cc2cc(C#N)ccc21 (stereo not given),0.6,0.5,Non-toxic,18,Non-toxic,
Cn1cncc1CN1CC(N(CC2CCN(C(=O)c3cccs3)CC2)S(=O)(=O)c2ccccn2)Cc2cc(C#N)ccc21 (stereo not given),0.6,0.5,Non-toxic,18,Non-toxic,
Cn1cncc1CN1CC(N(CC2CCN(C(=O)CC(C)(C)C)CC2)S(=O)(=O)c2ccccn2)Cc2cc(C#N)ccc21 (stereo not given),0.6,0.5,Non-toxic,16,Non-toxic,
CN(C)C(=O)N1CCC(CN(C2Cc3cc(C#N)ccc3N(Cc3cncn3C)C2)S(=O)(=O)c2ccccn2)CC1 (stereo not given),0.8,0.6,Non-toxic,13,Non-toxic,
